Assay [1] concerns mucus-producing differentiated CF pHBECs cultured at ALI. The assay is described as follows: Validation of phage clone uptake by standard double-layer plaque assay. The class given is cell-based, human. Conditions: Cout/Cin, 1 h, 37°C, n = 3. In outline:
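Clones were sequence-verified from BL21 E. coli plaques and amplified in liquid BL21 culture. Each clone (3.3 × 10^7 PFU in 100 µL DPBS) was applied apically to ALI-differentiated CF pHBECs for 1 h at 37°C. Cells were washed with elution buffer and DPBS, lysed with M-PER, and spun at 14,000 × g. Internalized phage in the supernatant were titered by double-layer plaque assay as Cout/Cin. Controls were peptide-less WT phage, naive library, and CPS phage.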

Assay [2] relates to differentiated CF pHBECs cultured at ALI. The class given is cell-based, human. The note with it: average of three replicates, first to last round; 1,000 vg/cell. In outline:
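Pooled T7 CX7C phage libraries were diluted in DPBS (no Ca2+/Mg2+) to 3.3 × 10^5 PFU/µL, giving 1,000 vg/cell, and applied to ALI-differentiated CF pHBECs pooled from seven donors (3.3 × 10^4 cells/insert). Incubation was 16 h at 37°C in round 1 and 1 h in round 5. Lysate was spun at 14,000 × g for 10 min and the supernatant titered by double-layer plaque assay. Output was pooled as input for the next round. Cout/Cin change was taken from three replicates, unpaired t test.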

The mark [3] stands for this setting: 3.3 × 10^7 PFU apical, p < 0.005.

Bridge positions count the residues as written; N and C are the ends. Ends that are not written are not given here.

Consider “CTSTRKKQC (disulfide 1-9 (inferred)) [Clone C]”, for which the “uptake compared to insertless wild-type (WT) control and CPS control” value in assay [1] is reported as “significantly improved uptake”. Further, the “improvement in uptake compared to naive library” value in assay [1] (3.3 × 10^7 PFU apical, p < 0.0005) is recorded as approximately 454 fold. Also, in assay [1] (setting [3]), the “improvement in uptake compared to WT” value is given as 56 fold and the “improvement in uptake compared to clone CPS” value turned out to be 50 fold.
With CXXXXXXXC (disulfide) [CX7C T7 library], the “increase in Cout/Cin after five rounds of selection” value in assay [2] amounted to 380 fold.

The values above are taken from paper PMC11617931 (Molecular Therapy. Nucleic Acids, 2024).
